Experimental data as given in ChEMBL document CHEMBL1157250, “Bioactive dibenzylbutyrolactone and dibenzylbutanediol lignans from Peperomia duclouxii” (J Nat Prod, 2006).

Legend:
[1] = Growth inhibition of human WI38 cells after 48 hrs by WST8 assay; assay type: cell-based; conditions: WI-38, 48 h
Summary of the method: (§1)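 Cells seeded at ca. 5000 per well, held 24 h at 37 °C in 5% CO2, then exposed 48 h to samples dissolved in DMSO. Media with 10% FBS: WI-38 in Eagle's MEM, VA-13 in RITC 80-7, HepG2 in D-MEM. WST-8 formazan read at 450 nm. Viability is background-corrected versus control, IC50 is taken from viability–concentration plots, and values are means of three independent experiments.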

WI-38 VA13 = experiment: Growth inhibition of human VA13 cells after 48 hrs by WST8 assay; assay type: functional, cell-based; conditions: WI-38 VA13, 48 h; summary of the method: as §1
HepG2 = experiment: Growth inhibition of human HepG2 cells after 48 hrs by WST8 assay; assay type: functional, cell-based; conditions: HepG2, 48 h; summary of the method: as §1
[2] = Reversal of multidrug resistance in human 2780AD cells assessed as accumulation of calcein at 0.25 ug/mL after 15 mins by fluorescence technique relative to control; assay type: functional, A2780 ADR
Summary of the method: (§2)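 MDR ovarian 2780AD cells (RPMI-1640, 10% FBS), ca. 1 × 10^5 per well, held 24 h at 37 °C in 5% CO2. Compounds in DMSO diluted with PBS(-) were added 15 min before calcein AM (1 µM in PBS(-) as added), incubated 60 min, then washed with cold PBS(-). Calcein fluorescence is given as a percentage of untreated control, mean of triplicates.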

[3] = Reversal of multidrug resistance in human 2780AD cells assessed as accumulation of calcein at 0.25 ug/mL after 15 mins by fluorescence technique relative to verapamil; assay type: functional, A2780 ADR
Summary of the method: (§3)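 Same 2780AD set-up: 24 h pre-culture, then a 15 min compound pre-exposure (DMSO/PBS(-) dilution), calcein AM added (1 µM in PBS(-) as added) for 60 min, cold PBS(-) washes, and a calcein fluorescence read. Accumulation is expressed relative to that obtained with verapamil at the same concentration, mean of triplicates.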

[4] = Reversal of multidrug resistance in human 2780AD cells assessed as accumulation of calcein at 2.5 ug/mL after 15 mins by fluorescence technique relative to control; assay type: functional, A2780 ADR; summary of the method: as §2
[5] = Reversal of multidrug resistance in human 2780AD cells assessed as accumulation of calcein at 2.5 ug/mL after 15 mins by fluorescence technique relative to verapamil; assay type: functional, A2780 ADR; summary of the method: as §3
[6] = Reversal of multidrug resistance in human 2780AD cells assessed as accumulation of calcein at 25 ug/mL after 15 mins by fluorescence technique relative to control; assay type: functional, A2780 ADR; summary of the method: as §2
[7] = Reversal of multidrug resistance in human 2780AD cells assessed as accumulation of calcein at 25 ug/mL after 15 mins by fluorescence technique relative to verapamil; assay type: functional, A2780 ADR; summary of the method: as §3

SMILES	IC50 [1] [µM]	IC50 (WI-38 VA13) [µM]	IC50 (HepG2) [µM]	Activity [2] [%]	Activity [3] [%]	Activity [4] [%]	Activity [5] [%]	Activity [6] [%]	Activity [7] [%]
COc1cc(C[C@@H]2C(=O)OC[C@H]2Cc2cc(OC)c3c(c2)OCO3)cc(OC)c1OC	> 232	118	42.8	96	92	99	102	155	116
COc1cc(C[C@@H]2C(=O)OC[C@H]2Cc2cc(OC)c3c(c2)OCO3)ccc1O	> 259	210	200	77	74	86	89	85	64
COc1cc(C[C@@H]2COC(=O)[C@H]2Cc2cc(OC)c3c(c2)OCO3)cc2c1OCO2	> 241	130	208	93	104	91	86	116	81
COc1cc(C(=O)[C@@H]2C(=O)OC[C@H]2Cc2cc(OC)c3c(c2)OCO3)cc(OC)c1O	172	127	185	–	–	–	–	–	–
COc1cc(/C=C2/C(=O)OC[C@H]2Cc2cc(OC)c3c(c2)OCO3)cc(OC)c1O	241	157	198	90	87	90	93	114	86
COc1cc([C@@H](O)[C@H]2C(=O)OC[C@@H]2Cc2cc(OC)c3c(c2)OCO3)cc(OC)c1O	> 231	229	> 231	91	88	93	96	104	78
COc1cc(C[C@@H]2COC(=O)[C@H]2Cc2ccc3c(c2)OCO3)cc2c1OCO2	> 260	> 260	> 260	91	102	74	70	96	67
COc1cc(C[C@@H]2C(=O)OC[C@H]2Cc2ccc3c(c2)OCO3)cc2c1OCO2	> 260	23.2	26.4	80	90	109	103	124	86
COc1cc(C[C@@H](CO)[C@H](CO)Cc2cc(OC)c3c(c2)OCO3)cc2c1OCO2	185	219	151	97	93	103	107	121	91
COc1cc(C[C@@H]2C(=O)OC[C@H]2Cc2ccc3c(c2)OCO3)cc(OC)c1O	> 259	183	> 260	93	90	94	97	127	96
COc1cc(C[C@@H]2C(=O)OC[C@H]2Cc2cc(OC)c3c(c2)OCO3)cc(O)c1O	141	181	162	98	110	91	86	120	84
COc1cc(C[C@H](COC(C)=O)[C@@H](COC(C)=O)Cc2cc(OC)c3c(c2)OCO3)cc2c1OCO2	> 199	> 199	> 199	–	–	–	–	–	–
COc1cc(C[C@@H]2C(=O)OC[C@H]2Cc2cc(OC)c3c(c2)OCO3)cc(OC)c1O	195	130	204	86	83	91	94	129	97
COc1cccc2c1C(=O)c1c(O)c3c(c(O)c1C2=O)C[C@@](O)(C(=O)CO)C[C@@H]3O[C@H]1C[C@H](N)[C@H](O)[C@H](C)O1 [DOXORUBICIN]	0.38	0.22	0.69	–	–	–	–	–	–
CC(=O)O[C@H]1C(=O)[C@@]2(C)[C@H]([C@H](OC(=O)c3ccccc3)[C@]3(O)C[C@H](OC(=O)[C@H](O)[C@@H](NC(=O)c4ccccc4)c4ccccc4)C(C)=C1C3(C)C)[C@]1(OC(C)=O)CO[C@@H]1C[C@@H]2O [PACLITAXEL]	0.034	0.0043	6.9	–	–	–	–	–	–
COc1ccc(CCN(C)CCCC(C#N)(c2ccc(OC)c(OC)c2)C(C)C)cc1OC (centres undefined) [VERAPAMIL]	–	–	–	104	–	106	–	144	–
